Measured values from ChEMBL document CHEMBL1629663, “Postantibiotic effects of telavancin against 16 gram-positive organisms” (Antimicrob Agents Chemother, 2009).
≈ marks a conversion by molar mass, not a printed value.

Experiments:
Type in all cases: functional
Enterococcus faecium [1] = assay: Antimicrobial activity against Enterococcus faecium HMC 588 assessed as time required to induce post antibiotic sub-MIC effect at 0.2 times MIC pre-exposed to Telavancin […] by plate counting method
Procedure, shortened: (§1)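 Mueller-Hinton broth cultures of about 5 × 10^6 CFU/ml were pre-exposed to telavancin at 10× MIC for 1 h at 35°C, then diluted 1:1,000. Telavancin was re-added to final 0.2, 0.3 or 0.4× MIC, alongside a drug-free tube. Viable counts were taken before exposure, after dilution, then every 2 h until McFarland no. 1 turbidity. Duration comes from log10 CFU/ml-versus-time plots; two separate experiments with fresh inocula.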

Staphylococcus aureus [2] = assay: Antimicrobial activity against vancomycin-intermediate-, methicillin-resistant Staphylococcus aureus 555 assessed as time required to induce sub-MIC effect at 0.4 times MIC […] by plate counting method
Procedure, shortened: (§2)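 SME, viable plate count method: no prior drug exposure. About 5 × 10^6 CFU/ml in Mueller-Hinton broth at 35°C received 0.2, 0.3 or 0.4× MIC, alongside a drug-free tube. Counts were taken at the start, then every 2 h until McFarland no. 1 turbidity, as log10 CFU/ml against time. Two separate experiments, each with a new inoculum.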

Enterococcus faecium [3] = assay: Antimicrobial activity against Enterococcus faecium HMC 588 assessed as time required to induce post antibiotic sub-MIC effect at 0.4 times MIC […] by plate counting method; procedure, shortened: as §1
Staphylococcus aureus [4] = assay: Antimicrobial activity against vancomycin-intermediate-, methicillin-resistant Staphylococcus aureus 770 assessed as time required to induce sub-MIC effect at 0.3 times MIC exposed for 2 hrs by plate counting method; procedure, shortened: as §2
Staphylococcus aureus [5] = assay: Antimicrobial activity against vancomycin-intermediate-, methicillin-resistant Staphylococcus aureus 555 by microdilution method
Staphylococcus aureus [6] = assay: Antimicrobial activity against vancomycin-intermediate-, methicillin-resistant Staphylococcus aureus 1287 assessed as post-antibiotic effect at 10 times MIC pre-exposed to Telavancin for 1 hr by plate counting method
Procedure, shortened: (§3)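 Viable plate count method in Mueller-Hinton broth. Direct colony suspension inoculum of about 5 × 10^6 CFU/ml was exposed to 10× MIC for 1 h at 35°C in a shaking water bath, then diluted 1:1,000 to remove drug. Counts were taken before exposure, at 0 h, then every 2 h until McFarland no. 1 turbidity. PAE = T − C, the time to a 1 log10 rise versus an unexposed growth control.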

Staphylococcus aureus [7] = assay: Antimicrobial activity against vancomycin-intermediate-, methicillin-resistant Staphylococcus aureus 770 assessed as post-antibiotic effect at 10 times MIC pre-exposed to Telavancin for 1 hr by plate counting method; procedure, shortened: as §3
Staphylococcus aureus [8] = assay: Antimicrobial activity against heterogenous vancomycin-intermediate-, methicillin-resistant Staphylococcus aureus 873 assessed as time required to induce post antibiotic sub-MIC effect at 0.4 times MIC […] by plate counting method
Procedure, shortened: (§4)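 PAE was first induced with 10× MIC for 1 h at 35°C (inoculum about 5 × 10^6 CFU/ml, Mueller-Hinton broth) and ended by 1:1,000 dilution. Cultures were then split and given 0.2, 0.3 or 0.4× MIC, with one tube left without drug. Viable counts were taken before exposure, after dilution, then every 2 h until McFarland no. 1 turbidity. Two separate experiments, each with a new inoculum.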

Staphylococcus aureus [9] = assay: Antimicrobial activity against vancomycin-susceptible-, methicillin-resistant Staphylococcus aureus ATCC 33591 assessed as time required to induce post antibiotic sub-MIC effect at 0.4 times MIC […] by plate counting method
Procedure, shortened: (§5)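 After 1 h preexposure to 10× MIC at 35°C and 1:1,000 dilution, cultures were split, and drug was re-added to final 0.2, 0.3 or 0.4× MIC, with a drug-free tube. Viable counts were taken every 2 h until McFarland 1 turbidity. Duration was derived from log10 CFU/ml versus time curves. Two experiments were run, each with a new inoculum.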

Streptococcus pyogenes [10] = assay: Antimicrobial activity against Streptococcus pyogenes HMC 414 assessed as time required to induce sub-MIC effect at 0.3 times MIC exposed for 2 hrs by plate counting method
Procedure, shortened: (§6)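 Unexposed Mueller-Hinton broth cultures (about 5 × 10^6 CFU/ml, 35°C) were handled as in the PA-SME set but without the 10× MIC pre-exposure. They were diluted 1:1,000, then given telavancin at final 0.2, 0.3 or 0.4× MIC, with a drug-free control. Viable counts were taken every 2 h until McFarland no. 1 turbidity. Effect duration comes from log10 CFU/ml-time plots; two separate experiments with new inocula.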

Staphylococcus aureus [11] = assay: Antimicrobial activity against vancomycin-resistant-, methicillin-resistant Staphylococcus aureus 510 assessed as time required to induce sub-MIC effect at 0.2 times MIC exposed for 2 hrs by plate counting method
Procedure, shortened: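 Sub-MIC effect: cultures not preexposed to drug were diluted and handled as in the PA-SME procedure in Mueller-Hinton broth with final 0.2, 0.3 or 0.4× MIC, plus a drug-free control. Viable plate counts were taken every 2 h until McFarland 1 turbidity. Duration was derived from growth curves. Two experiments were run, each with a new inoculum.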

Streptococcus pyogenes [12] = assay: Antimicrobial activity against Streptococcus pyogenes HMC 414 assessed as time required to induce sub-MIC effect at 0.4 times MIC exposed for 2 hrs by plate counting method; procedure, shortened: as §6
Staphylococcus aureus [13] = assay: Antimicrobial activity against vancomycin-resistant-, methicillin-resistant Staphylococcus aureus 510 assessed as time required to induce post antibiotic sub-MIC effect at 0.4 times MIC […] by plate counting method; procedure, shortened: as §5
Staphylococcus aureus [14] = assay: Antimicrobial activity against vancomycin-intermediate-, methicillin-resistant Staphylococcus aureus 555 assessed as time required to induce post antibiotic sub-MIC effect at 0.3 times MIC […] by plate counting method; procedure, shortened: as §4
Staphylococcus aureus [15] = assay: Antimicrobial activity against vancomycin-susceptible-, methicillin-resistant Staphylococcus aureus ATCC 33591 assessed as time required to induce post antibiotic sub-MIC effect at 0.2 times MIC pre-exposed to Telavancin […] by plate counting method; procedure, shortened: as §5
Staphylococcus aureus [16] = assay: Antimicrobial activity against vancomycin-susceptible-, methicillin-resistant Staphylococcus aureus 1306 by microdilution method
Staphylococcus aureus [17] = assay: Antimicrobial activity against heterogenous vancomycin-intermediate-, methicillin-resistant Staphylococcus aureus 618 assessed as time required to induce post antibiotic sub-MIC effect at 0.2 times MIC pre-exposed to Telavancin […] by plate counting method; procedure, shortened: as §4
Enterococcus faecalis = assay: Antimicrobial activity against Enterococcus faecalis HMC 571 assessed as post-antibiotic effect at 10 times MIC pre-exposed to Telavancin for 1 hr by plate counting method
Procedure, shortened: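 Organisms were suspended in Mueller-Hinton broth from overnight blood agar colonies at about 5 × 10^6 CFU/ml. Cultures were exposed to telavancin at 10× MIC for 1 h at 35°C in a shaking water bath, then diluted 1:1,000 to remove the drug, with an untreated growth control. Viable counts were taken before exposure, at 0 h, then every 2 h until McFarland no. 1 turbidity. PAE = T − C, the time to a 1 log10 rise. Two experiments.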

Staphylococcus aureus [18] = assay: Antimicrobial activity against vancomycin-intermediate-, methicillin-resistant Staphylococcus aureus 555 assessed as time required to induce post antibiotic sub-MIC effect at 0.2 times MIC […] by plate counting method; procedure, shortened: as §4
Staphylococcus aureus [19] = assay: Antimicrobial activity against vancomycin-intermediate-, methicillin-resistant Staphylococcus aureus 1984 assessed as time required to induce sub-MIC effect at 0.4 times MIC […] by plate counting method; procedure, shortened: as §2

With `CCCCCCCCCCNCCN[C@@]1(C)C[C@H](O[C@H]2[C@H](Oc3c4cc5cc3Oc3ccc(cc3Cl)[C@@H](O)[C@@H](NC(=O)[C@@H](CC(C)C)NC)C(=O)N[C@@H](CC(N)=O)C(=O)N[C@H]5C(=O)N[C@H]3C(=O)N[C@H](C(=O)N[C@H](C(=O)O)c5cc(O)c(CNCP(=O)(O)O)c(O)c5-c5cc3ccc5O)[C@H](O)c3ccc(c(Cl)c3)O4)O[C@H](CO)[C@@H](O)[C@@H]2O)O[C@@H](C)[C@H]1O` [TELAVANCIN] the PAE (Enterococcus faecium [1]) was 1.9 h, the PAE (Staphylococcus aureus [2]) was 4.3 h and the PAE (Enterococcus faecium [3]) was over 10 h. It also gave a PAE (Staphylococcus aureus [4]) of 0.8 h, an MIC (Staphylococcus aureus [5]) of 0.5 µg/mL (≈ 0.285 µM) and a PAE (Staphylococcus aureus [6]) of 1.2 h. It also gave a PAE (Staphylococcus aureus [7]) of 1.6 h, a PAE (Staphylococcus aureus [8]) of 6.7 h and a PAE (Staphylococcus aureus [9]) of over 10 h. It also gave a PAE (Streptococcus pyogenes [10]) of 0 h, a PAE (Staphylococcus aureus [11]) of 1.9 h and a PAE (Streptococcus pyogenes [12]) of 0.4 h. It also gave a PAE (Staphylococcus aureus [13]) of 8.1 h, a PAE (Staphylococcus aureus [14]) of 10.3 h and a PAE (Staphylococcus aureus [15]) of 7.7 h. For the same compound, the MIC (Staphylococcus aureus [16]) was 0.12 µg/mL (≈ 0.0684 µM), the PAE (Staphylococcus aureus [17]) was 5.7 h and the PAE (Enterococcus faecalis) was 1.5 h. For the same compound, the PAE (Staphylococcus aureus [18]) was 5.9 h and the PAE (Staphylococcus aureus [19]) was 10 h.
